# Reference: ChEMBL document CHEMBL3616431, “Exploring the 3-piperidin-4-yl-1H-indole scaffold as a novel antimalarial chemotype” (Eur J Med Chem, 2015)
# Columns and labels:
# Plasmodium falciparum [1] = assay: Antimalarial activity against chloroquine-resistant Plasmodium falciparum Dd2 infected in human erythrocyte assessed as growth inhibition at 5 uM by SYBR Green-1 assay; type: functional
# How it was run: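 Erythrocytic-stage P. falciparum Dd2 growth inhibition at a fixed 5 µM single concentration. Synchronized ring-stage parasites in RPMI-1640 with 0.5% AlbuMAX II, 1.0% hematocrit, 1.0% initial parasitemia. Incubated 72 h under standard culture conditions, then stained with SYBR Green I (1:5,000). Fluorescence read at ex 494 nm, em 530 nm after room-temperature storage.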
# Plasmodium falciparum [2] = assay: Antimalarial activity against chloroquine-resistant Plasmodium falciparum Dd2 infected in human erythrocyte assessed as growth inhibition by SYBR Green-1 assay; type: functional, organism-based
# How it was run: (§1)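 Dose-response EC50 against Dd2 and 3D7. Synchronized ring-stage parasites in RPMI-1640 with 0.5% AlbuMAX II, 1.0% hematocrit, 1.0% initial parasitemia. Triplicate 12-point 2-fold serial dilutions, incubated 72 h under standard culture conditions. Read-out by SYBR Green I (1:5,000) fluorescence, ex 494/em 530 nm. EC50 by non-linear regression after background subtraction and normalization.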
# Plasmodium falciparum [3] = assay: Antimalarial activity against chloroquine-sensitive Plasmodium falciparum 3D7 infected in human erythrocyte assessed as growth inhibition by SYBR Green-1 assay; type: functional, organism-based; how it was run: as §1
# HepG2 [4] = assay: Cytotoxicity against human HepG2A16 cells after 48 hrs by MTT assay; type: cell-based; conditions: HepG2A16, 48 h
# How it was run: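 HepG2 A16 cells seeded at 1 × 10^4 cells/well, adhered overnight. Exposed to seven ten-fold dilutions (100 µM–1 nM); drug-free medium as negative control. Medium with compound renewed at 24 h, total 48 h. MTT (5 mg/mL stock in PBS) added for 3 h, then supernatant removed and acidified isopropanol added for read-out.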
# [5] = Selectivity index, ratio of EC50 for human HepG2A16 cells to EC50 for chloroquine-resistant Plasmodium falciparum Dd2 infected in human erythrocyte; type: toxicity; conditions: read-out: Ratio EC50
# How it was run: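 Selectivity index computed as HepG2 A16 MTT EC50 (48 h exposure) divided by P. falciparum Dd2 EC50 (72 h SYBR Green I assay).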
# [6] = Selectivity index, ratio of EC50 for human HepG2A16 cells to EC50 for chloroquine-sensitive Plasmodium falciparum 3D7 infected in human erythrocyte; type: toxicity; conditions: read-out: Ratio EC50
# How it was run: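 Selectivity index computed as HepG2 A16 MTT EC50 (48 h exposure) divided by P. falciparum 3D7 EC50 (72 h SYBR Green I assay).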
# Plasmodium falciparum [7] = assay: Antimalarial activity against chloroquine-sensitive Plasmodium falciparum 3D7; type: functional, organism-based
# HepG2 [8] = assay: Cytotoxicity against human HepG2A16 cells; type: cell-based
# How it was run: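 HepG2 A16 cells seeded at 1 × 10^4 cells/well and left to adhere overnight. Exposed to 7 ten-fold dilutions (100 µM–1 nM), drug-free medium as negative control. Medium with compound renewed at 24 h, total 48 h exposure. Viability by MTT (5 mg/mL stock in PBS, 3 h), formazan dissolved in acidified isopropanol; EC50 reported.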
smiles,measurement,setting,value
c1ccc2c(C3CCN(Cc4ccc(CN5CCCCC5)cc4)CC3)c[nH]c2c1,inhibition at 5 µM,Plasmodium falciparum [1],100%
same,EC50,Plasmodium falciparum [2],2910 nM
same,EC50,Plasmodium falciparum [3],1350 nM
FC(F)(F)c1ccc(CN2CCC(c3c[nH]c4ccccc34)CC2)cc1,inhibition at 5 µM,Plasmodium falciparum [1],< 10%
c1ccc2c(C3CCN(CC4CCCCC4)CC3)c[nH]c2c1,inhibition at 5 µM,Plasmodium falciparum [1],< 10%
Clc1ccc2nccc(N3CCC(CN4CCC(c5c[nH]c6ccccc56)CC4)CC3)c2c1,inhibition at 5 µM,Plasmodium falciparum [1],100%
same,EC50,Plasmodium falciparum [2],940 nM
same,EC50,Plasmodium falciparum [3],240 nM
same,EC50,HepG2 [4],3860 nM
same,selectivity ratio,[5],4.1
same,selectivity ratio,[6],16.1
same,EC50,Plasmodium falciparum [7],34 nM
same,EC50,HepG2 [8],> 10000 nM
O=C(c1ccccc1)N1CCC(c2c[nH]c3ccccc23)CC1,inhibition at 5 µM,Plasmodium falciparum [1],< 10%
Oc1cccc2ccc(CN3CCC(c4c[nH]c5ccccc45)CC3)nc12,inhibition at 5 µM,Plasmodium falciparum [1],< 10%
c1ccc2c(C3CCN(Cc4ccncc4)CC3)c[nH]c2c1,inhibition at 5 µM,Plasmodium falciparum [1],< 10%
O=C(c1ccncc1)N1CCC(c2c[nH]c3ccccc23)CC1,inhibition at 5 µM,Plasmodium falciparum [1],14%
c1ccc2c(C3CCN(Cc4ccc(CN5CCOCC5)cc4)CC3)c[nH]c2c1,inhibition at 5 µM,Plasmodium falciparum [1],66%
O=C(c1cnccn1)N1CCC(c2c[nH]c3ccccc23)CC1,inhibition at 5 µM,Plasmodium falciparum [1],< 10%
CC(=O)n1cc(CN2CCC(c3c[nH]c4ccccc34)CC2)c2ccccc21,inhibition at 5 µM,Plasmodium falciparum [1],70%
c1ccc2c(C3CCN(CC4CCNCC4)CC3)c[nH]c2c1,inhibition at 5 µM,Plasmodium falciparum [1],< 10%
O=C(c1ccccc1)N1CCC(C(=O)N2CCC(c3c[nH]c4ccccc34)CC2)CC1,inhibition at 5 µM,Plasmodium falciparum [1],< 10%
O=C(c1ccc(C(=O)N2CCC(c3c[nH]c4ccccc34)CC2)cc1)N1CCC(c2c[nH]c3ccccc23)CC1,inhibition at 5 µM,Plasmodium falciparum [1],80%
CCN(CC)Cc1cc(Nc2ccnc3cc(Cl)ccc23)ccc1O [AMODIAQUINE],EC50,Plasmodium falciparum [2],12.3 nM
same,EC50,Plasmodium falciparum [3],5.85 nM
O=C(c1cccs1)N1CCC(C(=O)N2CCC(c3c[nH]c4ccccc34)CC2)CC1,inhibition at 5 µM,Plasmodium falciparum [1],< 10%
CC(=O)N1CCC(c2c[nH]c3ccccc23)CC1,inhibition at 5 µM,Plasmodium falciparum [1],< 10%
COc1cc(OC)cc(C(=O)N2CCC(C(=O)N3CCC(c4c[nH]c5ccccc45)CC3)CC2)c1,inhibition at 5 µM,Plasmodium falciparum [1],10%
Clc1ccc2nccc(N3CCC(c4c[nH]c5ccccc45)CC3)c2c1,inhibition at 5 µM,Plasmodium falciparum [1],32%
same,EC50,Plasmodium falciparum [2],5010 nM
same,EC50,Plasmodium falciparum [3],6300 nM
same,EC50,HepG2 [4],4240 nM
same,selectivity ratio,[5],0.85
same,selectivity ratio,[6],0.67
OCCOc1cccc(CN2CCC(c3c[nH]c4ccccc34)CC2)c1,inhibition at 5 µM,Plasmodium falciparum [1],< 10%
O=C(c1ccccn1)N1CCC(c2c[nH]c3ccccc23)CC1,inhibition at 5 µM,Plasmodium falciparum [1],< 10%
COc1ccc(OC)c(C(=O)N2CCC(c3c[nH]c4ccccc34)CC2)c1,inhibition at 5 µM,Plasmodium falciparum [1],< 10%
COc1cc(O)cc(OC)c1CN1CCC(c2c[nH]c3ccccc23)CC1,inhibition at 5 µM,Plasmodium falciparum [1],< 10%
c1ccc2c(C3CCN(Cc4ccc(CN5CCC(c6c[nH]c7ccccc67)CC5)cc4)CC3)c[nH]c2c1,inhibition at 5 µM,Plasmodium falciparum [1],100%
same,EC50,Plasmodium falciparum [2],210 nM
same,EC50,Plasmodium falciparum [3],80 nM
same,EC50,HepG2 [4],460 nM
same,selectivity ratio,[5],2.19
same,selectivity ratio,[6],5.75
O=C(c1cccnc1)N1CCC(c2c[nH]c3ccccc23)CC1,inhibition at 5 µM,Plasmodium falciparum [1],100%
same,EC50,Plasmodium falciparum [2],2950 nM
same,EC50,Plasmodium falciparum [3],3800 nM
same,EC50,HepG2 [4],12800 nM
same,selectivity ratio,[5],4.33
same,selectivity ratio,[6],3.37
O=C(c1ccc(F)cc1)N1CCC(C(=O)N2CCC(c3c[nH]c4ccccc34)CC2)CC1,inhibition at 5 µM,Plasmodium falciparum [1],< 10%
O=Cc1ccc(CN2CCC(c3c[nH]c4ccccc34)CC2)cc1,inhibition at 5 µM,Plasmodium falciparum [1],20%
Cc1ccccc1CN1CCC(c2c[nH]c3ccccc23)CC1,inhibition at 5 µM,Plasmodium falciparum [1],11%
c1ccc2c(C3CCN(Cc4csc5ccccc45)CC3)c[nH]c2c1,inhibition at 5 µM,Plasmodium falciparum [1],16%
O=C(c1cccs1)N1CCC(c2c[nH]c3ccccc23)CC1,inhibition at 5 µM,Plasmodium falciparum [1],< 10%
COc1cc(Cl)c(CN2CCC(c3c[nH]c4ccccc34)CC2)c(Cl)c1OC,inhibition at 5 µM,Plasmodium falciparum [1],< 10%
O=C1C(O)=C([C@H]2CC[C@H](c3ccc(Cl)cc3)CC2)C(=O)c2ccccc21 [ATOVAQUONE],EC50,Plasmodium falciparum [2],0.19 nM
same,EC50,Plasmodium falciparum [3],0.35 nM
c1ccc(CN2CCC(c3c[nH]c4ccccc34)CC2)cc1,inhibition at 5 µM,Plasmodium falciparum [1],15%
O=C(c1cccnc1)N1CCC(C(=O)N2CCC(c3c[nH]c4ccccc34)CC2)CC1,inhibition at 5 µM,Plasmodium falciparum [1],30%
CC(C)=CCC[C@H](C)CCN1CCC(c2c[nH]c3ccccc23)CC1,inhibition at 5 µM,Plasmodium falciparum [1],17%
Cc1c(CN2CCC(c3c[nH]c4ccccc34)CC2)c(=O)n(-c2ccccc2)n1C,inhibition at 5 µM,Plasmodium falciparum [1],< 10%
C[C@H]1[C@H](OC(=O)CCC(=O)O)O[C@@H]2O[C@@]3(C)CC[C@H]4[C@H](C)CC[C@@H]1[C@@]24OO3 [ARTESUNATE],EC50,Plasmodium falciparum [2],1.76 nM
same,EC50,Plasmodium falciparum [3],1.97 nM
c1csc(CN2CCC(c3c[nH]c4ccccc34)CC2)c1,inhibition at 5 µM,Plasmodium falciparum [1],< 10%
CC(=O)N1CCC(C(=O)N2CCC(c3c[nH]c4ccccc34)CC2)CC1,inhibition at 5 µM,Plasmodium falciparum [1],10%
c1ccc2c(C3CCNCC3)c[nH]c2c1,inhibition at 5 µM,Plasmodium falciparum [1],< 10%
Fc1ccc(CN2CCC(c3c[nH]c4ccccc34)CC2)cc1,inhibition at 5 µM,Plasmodium falciparum [1],14%
O=C(c1ccc(F)cc1)N1CCC(c2c[nH]c3ccccc23)CC1,inhibition at 5 µM,Plasmodium falciparum [1],< 10%
CCN(CC)CCCC(C)Nc1ccnc2cc(Cl)ccc12 (stereo unspecified) [CHLOROQUINE],EC50,Plasmodium falciparum [2],285 nM
same,EC50,Plasmodium falciparum [3],23 nM
